Published values gathered from unrelated publications.
Protocols differ between the studies behind these lines.
Target: Dual specificity tyrosine-phosphorylation-regulated kinase 2 (DYRK2, Homo sapiens, UniProt Q92630)
Read-out: enzyme activity
Action: inhibitor
One construct used (Q92630 1-601): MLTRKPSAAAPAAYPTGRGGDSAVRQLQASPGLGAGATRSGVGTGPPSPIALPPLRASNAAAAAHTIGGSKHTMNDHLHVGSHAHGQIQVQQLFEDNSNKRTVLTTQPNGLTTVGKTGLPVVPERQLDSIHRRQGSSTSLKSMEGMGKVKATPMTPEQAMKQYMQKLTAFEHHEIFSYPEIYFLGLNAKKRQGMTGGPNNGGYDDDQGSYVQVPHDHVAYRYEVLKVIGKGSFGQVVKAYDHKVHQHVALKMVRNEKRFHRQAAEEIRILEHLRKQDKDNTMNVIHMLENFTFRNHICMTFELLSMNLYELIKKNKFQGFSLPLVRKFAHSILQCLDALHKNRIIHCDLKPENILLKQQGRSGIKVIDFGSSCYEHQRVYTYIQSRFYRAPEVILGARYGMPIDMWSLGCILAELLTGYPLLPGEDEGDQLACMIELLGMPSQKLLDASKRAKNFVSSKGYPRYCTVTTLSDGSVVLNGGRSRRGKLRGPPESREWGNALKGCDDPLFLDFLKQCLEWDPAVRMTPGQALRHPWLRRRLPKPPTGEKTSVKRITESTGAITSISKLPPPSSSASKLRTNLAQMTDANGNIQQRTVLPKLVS

Cc1sc(C(=O)NC2COC2)cc1-n1cc(NC(=O)Nc2c(F)cccc2Cl)cn1 — remaining activity (10 µM): 96.3%
N#Cc1cccc(Nc2nc3cc(C(=O)O)ccc3c3cnccc23)c1 — remaining activity (radiometric; 1 µM): 11%
CCN(CC)c1ccc(C2=NNC(=O)CC2C)cc1[N+](=O)[O-] (stereo not shown) — remaining activity (10 µM): 100%
Cc1ccc(C(=O)Nc2ccc(CN3CCN(C)CC3)c(C(F)(F)F)c2)cc1C#Cc1cnc2cccnn12 — remaining activity (23.5 nM): 80%
FC(F)c1nc2ccccc2n1-c1nc(N2CCOCC2)nc(N2CCOCC2)n1 — remaining activity (10 µM): 93%
CCCOc1ccc(OC)c(F)c1C(=O)c1ccc(C(=O)N[C@@H]2CNC[C@H]2NC(=O)c2ccc3[nH]ncc3c2)cc1 — remaining activity (10 µM): 92%
Oc1cccc(-c2nc(N3CCOCC3)c3oc4ncccc4c3n2)c1 — remaining activity (10 µM): 83%
O=C(O)c1ccc2c(c1)nc(NCCc1cccc(F)c1)c1ccncc12 — remaining activity (radiometric; 1 µM): 17%
COc1cc(Nc2cnc(C#N)c(O[C@H](C)CN(C)C)n2)ncc1-c1cnn(C)c1 — remaining activity (radiometric; 1 µM): 100%
O=C(O)c1ccc2c(c1)nc(Nc1ccc3ccccc3c1)c1ccncc12 — remaining activity (radiometric; 1 µM): 18%
COc1cc(Cl)c(C(=O)N[C@@H](CN[C@H]2CC[C@@H](N)CC2)Cc2ccc(C#N)cc2)cc1-c1ccc(CN[C@H](C)c2ccc(C)cc2)o1 — remaining activity (1 µM): 98%
Nc1nc(NC2CCCCC2)sc1C(=O)c1ccccc1 — remaining activity (10 µM): 39%
COc1cccc(CCNc2nc3cc(C(=O)O)ccc3c3cnccc23)c1 — remaining activity (radiometric; 1 µM): 19%
